From ChEMBL document CHEMBL1154208, “Antispasmodic effects and structure-activity relationships of labdane diterpenoids from Marrubium globosum ssp. libanoticum” (2009)
The source made the active and inactive calls. No cut-off for these calls is given here.

Columns and labels:
Ileum [1] = experiment: Antispasmodic activity in mouse distal ileum assessed as inhibition of acetylcholine-induced contractions at 100 ug/ml after 20 mins; type: functional; settings: for inhibition at 100 µg/mL: read-out: INH
In short: (§1)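 Isolated mouse ileum segments. Contractions evoked by acetylcholine (10^-6 M) at 20 min intervals; after at least three stable control contractions, responses repeated with noncumulative increasing compound concentrations added 20 min before the stimulus, after tissue washing. Mean ± SEM of 6-8 experiments; concentration-response curves fitted by nonlinear regression.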

Ileum [2] = experiment: Antispasmodic activity in mouse distal ileum assessed as inhibition of acetylcholine-induced contractions after 20 mins; type: functional, tissue-based; in short: as §1

Row | Compound | inhibition (Ileum [1]) | further results
1 | C[C@@H]1C[C@H]2OC(=O)[C@@]3(C)CCC[C@@](C)([C@@H]23)[C@@]12CC[C@@]1(CO[C@H](O)C1)O2 | inactive | –
2 | C[C@@H]1C[C@H]2OC(=O)[C@@]3(C)CCC[C@@](C)([C@@H]23)[C@@]12CC[C@]1(COC(=O)C1)O2 | Active | –
3 | C[C@@H]1C[C@H]2OC(=O)[C@@]3(C)CCC[C@@](C)([C@@H]23)[C@@]1(O)CCCC(=O)O | Active | –
4 | C[C@@H]1C[C@H]2OC(=O)[C@@]3(C)CCC[C@@](C)([C@@H]23)[C@@]12CC[C@@]1(COC(=O)C1)O2 | Active | –
5 | C[C@@H]1C[C@H]2OC(=O)[C@@]3(C)CCC[C@@](C)([C@@H]23)[C@@]12CCC(=O)O2 | – | inhibition at 100 µg/mL (Ileum [1]): < 50%
6 | C[C@@H]1C[C@@H](O)[C@H]2C(C)(C)CCC[C@]2(C)[C@@]1(O)CCC1=CC(=O)OC1 | inactive | –
7 | C[C@@H]1C[C@H]2OC(=O)[C@@]3(C)CCC[C@@](C)([C@@H]23)[C@@]12CCCC(=O)O2 [MARRULACTONE] | – | inhibition at 100 µg/mL (Ileum [1]): < 50%
8 | C[C@@H]1C[C@H]2OC(=O)[C@@]3(C)CCC[C@@](C)([C@@H]23)[C@@]12CC[C@]1(CO[C@@H](O)C1)O2 | Active | –
9 | CCO[C@@H]1O[C@@H]2O[C@]3(CC[C@]2(O)[C@H]1O)[C@H](C)C[C@H]1OC(=O)[C@@]2(C)CCC[C@@]3(C)[C@@H]12 (relative stereo) | – | inhibition (Ileum [2]): Dose-dependent effect
10 | C[C@@H]1C[C@H]2OC(=O)[C@@]3(C)CCC[C@@](C)([C@@H]23)[C@@]1(O)CCC1=CC(=O)OC1 | inactive | –
11 | C[C@@H]1C[C@H]2OC(=O)[C@@]3(C)CCC[C@@](C)([C@@H]23)[C@@]12CC[C@]1(CO[C@H](O)C1)O2 | Active | –
12 | C[C@@H]1C[C@H]2OC(=O)[C@@]3(C)CCC[C@@](C)([C@@H]23)[C@@]12CC[C@@]1(CO[C@@H](O)C1)O2 | inactive | –
